Screening results as filed in PubChem.
Platelet DG rel – modulates dense granule release in human platelets; human platelet-rich plasma, SFLLRN dense granule ATP release, luminescence; inhibition, %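 (compounds screened at 7.5 µM in platelet-rich plasma)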; hit rate 0.22% among 300,000; AID 1663;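 active = mean replicate score, as percent of positive control, at or above 50; inconclusive = mean below 50 but at least one replicate at or above 50; inactive = mean and every replicate below 50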
TRPC6 inh – inhibitors of mouse TRPC6 channel; Q61143; AID 2553; HEK293-TRPC6, membrane potential dye, ACh-evoked depolarization; active compounds read low; B-score at 10 µM; hit rate 1.1% among 310,000;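 active = B-score under library mean minus 3 SD, initial fluorescence not abnormally high, positive integrated signal ratio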;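 note: B-score derived from integrated fluorescence ratio over the kinetic read; more negative B-score means stronger inhibition of depolarization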
Target sequence (Q61143 whole entry, looked up): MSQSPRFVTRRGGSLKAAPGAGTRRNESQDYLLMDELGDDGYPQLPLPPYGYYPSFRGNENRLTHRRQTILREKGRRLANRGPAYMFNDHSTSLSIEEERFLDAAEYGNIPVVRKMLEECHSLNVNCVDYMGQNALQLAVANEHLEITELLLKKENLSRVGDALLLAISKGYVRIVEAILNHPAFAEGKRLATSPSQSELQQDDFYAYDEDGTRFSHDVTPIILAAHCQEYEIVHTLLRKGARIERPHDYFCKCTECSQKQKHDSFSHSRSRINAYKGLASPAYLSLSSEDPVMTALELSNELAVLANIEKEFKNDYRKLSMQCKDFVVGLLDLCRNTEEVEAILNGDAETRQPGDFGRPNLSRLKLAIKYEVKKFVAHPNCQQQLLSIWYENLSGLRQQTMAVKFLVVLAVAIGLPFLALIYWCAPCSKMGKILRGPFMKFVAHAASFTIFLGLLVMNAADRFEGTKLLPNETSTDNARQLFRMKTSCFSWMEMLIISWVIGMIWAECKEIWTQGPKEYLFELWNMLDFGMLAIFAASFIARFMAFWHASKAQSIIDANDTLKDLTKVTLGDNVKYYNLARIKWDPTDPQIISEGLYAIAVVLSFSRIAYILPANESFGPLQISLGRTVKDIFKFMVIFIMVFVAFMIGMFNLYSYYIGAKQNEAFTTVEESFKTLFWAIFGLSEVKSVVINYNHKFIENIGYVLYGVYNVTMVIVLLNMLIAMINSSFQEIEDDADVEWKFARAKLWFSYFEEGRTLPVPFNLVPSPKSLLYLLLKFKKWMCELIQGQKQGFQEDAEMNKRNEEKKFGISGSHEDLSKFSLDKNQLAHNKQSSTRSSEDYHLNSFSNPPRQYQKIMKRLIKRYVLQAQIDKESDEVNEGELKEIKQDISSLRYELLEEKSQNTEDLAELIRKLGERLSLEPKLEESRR
TRPC6 act – mouse TRPC6 channel activation. HEK293-TRPC6 membrane potential dye fluorescence; active compounds read high. B-score at 10 µM. hit rate 0.13% among 310,000;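 active = B-score of the integrated fluorescence ratio above library mean plus 3 SD, and starting fluorescence ratio within library mean plus 5 SD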;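 note: higher score means more depolarization so channel activation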
TRPC4 block – TRPC4 (mouse) channel inhibition | hit rate 0.39% among 300,000 | AID 2247 | Q9QUQ5 | B-score at 10 µM | HEK293 TRPC4beta/mu-opioid, DAMGO-evoked Fluo4 calcium flux; active compounds read low;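 active = B-score over 3 SD under the library average, no early fluorescence shift, positive overall ratio signal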
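Material: HEK293 cells with stable TRPC4beta plus mu-opioid receptor expression / Probe or stimulus: DAMGO in two steps, submaximal then maximal / Compound: single concentration per test compound / Technique: kinetic Fluo4 fluorescence imaging of calcium influx / Read-out: per-well B score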
TRPC4 agonist – activators of mouse TRPC4 channel. AID 2237. B-score at 10 µM. hit rate 0.49% among 310,000. Q9QUQ5. HEK293 TRPC4beta/mu-opioid, Fluo4 calcium fluorescence; active compounds read high;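 active = B-score above 5 SD of library B-scores, and initial fluorescence ratio not above library mean plus 5 SD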;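 note: positive B-score marks a calcium rise read as TRPC4 activation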
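Assay system: HEK293 stable line with TRPC4beta plus mu-opioid receptor; schedule: 45 min room-temperature Fluo4 loading, 110 s read; technique: kinetic Fluo4 calcium fluorescence; evaluation: integrated baseline-normalised fluorescence ratio, converted to per-well B score; controls: buffer (low) and maximal DAMGO (high)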
TRPC4 PAM – TRPC4 (mouse) allosteric potentiation. AID 2227. HEK293 TRPC4beta/mu-opioid, DAMGO EC20, Fluo-4 Ca2+ flux; active compounds read high. Q9QUQ5. hit rate 0.42% among 310,000. B-score at 10 µM;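 active = B-score of calcium response area above 5 SD of library B-scores, with initial fluorescence ratio within 5 SD of library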;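 note: B-score of integrated fluorescence ratio over time as area under calcium response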
* = called active by the depositor; i = inactive; ? = inconclusive. The list is not random: actives were taken first. Their share in the collection is about 2.5%.

SMILES | Platelet DG rel | TRPC6 inh | TRPC6 act | TRPC4 block | TRPC4 agonist | TRPC4 PAM
CN(C)C1(CNC(=O)CC(NC(=O)c2ccccc2Cl)c2ccccc2)CCCCC1 (configuration not stated) | -3.7 | i | i | -7* | 44* | i
O=C(NCCN1CCOCC1)c1cc(Sc2ccccc2Cl)nc2ccccc12 | -3.4 | i | i | i | i | i
Oc1ccccc1Oc1ncc(Br)c(Cl)n1 | -0.7 | i | i | i | i | i
COC(=O)c1sc(NC(=S)NC(=O)c2ccccc2C)nc1C | 0.2 | i | i | i | 49* | i
CCCS(=O)(=O)N1CCC(C(=O)Oc2ccc(OC)cc2)CC1 | 0.5 | i | i | i | i | i
CCOC(=O)/C(=N\Nc1ccc(C(C)=O)cc1)c1csc(Nc2ccccc2)n1 | 12.8 | i | i | i | i | i
Cc1nc2nc(N)nc(OCc3ccccc3)c2nc1C | -9.1 | i | i | i | i | i
CCCCC(=O)Nc1cc(N(C)C)nc2ccccc12 | -1.5 | i | i | i | i | i
CCOC(=O)c1ccc2nc(C)cc(Nc3cccc(C(=O)O)c3)c2c1 | -1.5 | i | i | i | i | i
COc1ccc(C(=O)Nc2nc(-c3cccs3)cs2)cc1 | 4.9 | i | i | -7* | i | i
COc1ccc(NC(=O)CSc2nnc(-c3cccnc3)n2Cc2ccco2)c(OC)c1 | -21.0 | i | i | i | i | i
Cc1ccc(S(=O)(=O)N(CC(O)CN2C(=O)NC(C)(C)C2=O)c2ccccc2)cc1 (configuration not stated) | 0.6 | i | i | i | i | i
CC(C)(C)c1ccccc1OCC(=O)NCCCn1ccnc1 | -10.8 | i | i | i | 55* | i
COc1ccc(O)c(C(=O)c2cnc3c(c2)c(=O)[nH]c(=O)n3C)c1 | -0.3 | i | i | -6* | i | i
CCC(C)NC(C(=O)Nc1ccc(Cl)c([N+](=O)[O-])c1)c1ccccc1 (configuration not stated) | 7.7 | i | i | -7* | i | i
CCOC(=O)c1c(NC(=O)COC(=O)Cc2c[nH]c3ccccc23)sc(C(=O)N(C)C)c1C | -38.8 | i | i | i | 175* | 53*
CN1C(=O)C2(Nc3ccccc3-c3nc4ccccc4n32)c2ccccc21 (configuration not stated) | -0.1 | i | i | -6* | i | i
Cc1cccc(OCCCCCn2ccnc2)c1 | -3.1 | i | i | i | i | 14*
COc1ccc(S(=O)(=O)NC(C)C(=O)Nc2ccc3c(c2)OCO3)cc1OC (configuration not stated) | 7.2 | i | i | i | i | i
CCOC(=O)N1CCN(Cc2nc(-c3ccc(OC)cc3)no2)CC1 | 3.2 | i | i | i | i | i
COc1cc(/C=C2\S/C(=N/S(=O)(=O)c3ccc(C)cc3)NC2=O)c([N+](=O)[O-])cc1OC | -3.2 | i | i | i | i | i
COc1cc(CN(C)CC2CCCN(CCc3ccccc3F)C2)cc(Cl)c1OC (configuration not stated) | -11.8 | i | i | -6* | i | i
CC1CCCCN1S(=O)(=O)c1ccc(C(=O)Nc2sccc2C(N)=O)cc1 (configuration not stated) | -2.4 | i | i | i | i | 11*
COc1cccc(CNC(=O)c2cc(S(=O)(=O)N3CCCC3)cn2C)c1 | 57.2* | i | i | i | i | i
COc1cc(/C=N/NC(=O)c2ccc(-c3ccccc3)cc2)cc(OC)c1OC | -10.8 | i | i | i | i | i
SMILES | Platelet DG rel | TRPC6 inh | TRPC6 act | TRPC4 block | TRPC4 agonist | TRPC4 PAM
Cc1ccc(/C=C/C(=O)c2ccc(O)cc2)cc1 | 7.9 | i | i | -6* | i | i
CCn1c2ccccc2c2cc(CNCc3ccc(OC)cc3OC)ccc21 | 7.2 | i | i | i | 66* | i
CCn1c2ccccc2c2cc(CNCCCN3CCOCC3)ccc21 | -3.9 | -6.26* | i | i | i | i
c1ccc(-c2nnc(OCC3CCCO3)c3ccccc23)cc1 (configuration not stated) | -6.3 | i | i | i | i | i
COC(=O)CCCCCN1C(=O)/C(=C\c2ccncc2)SC1=S | -27.0 | i | i | i | i | 10*
CC1CCc2c(sc3ncnc(SCC(=O)Nc4ccc(C(=O)O)cc4)c23)C1 (configuration not stated) | -0.7 | i | i | -6* | i | i
CC[C@@H](C)[C@H](CNC)NC[C@@H](Cc1cccc2ccccc12)NCCc1cccc(C(F)(F)F)c1 | -0.3 | i | i | i | 97* | i
CC(=O)c1cccc(NC(=O)CSc2nc(=O)n(CCN3CCOCC3)c3c2CCC3)c1 | -7.0 | i | i | i | i | i
Cc1ccc(C(C)C)cc1OCCCCN1CCCC1 | -10.1 | i | i | i | i | 26*
Cc1ccccc1-c1nc(CN(Cc2c(C)nn(C)c2C)C2CC2)c(C)o1 | -10.5 | i | i | i | i | i
COc1ccc2nc(NC(=O)c3cc(C)oc3C)sc2c1 | 47.4 | i | i | i | i | i
CC(C)C[C@H](NC(=O)c1[nH]cnc1C(=O)N[C@@H](C)c1ccccc1)C(=O)OCc1ccccc1 | -0.8 | i | i | i | i | i
CCc1cc(OCCN2C(=O)NC(C)(C)C2=O)ccc1Cl | 0.1 | i | i | i | i | 14*
c1ccc2c(-c3cn4ccccc4n3)c[nH]c2c1 | 0.3 | -5.47* | i | -9* | i | i
N#Cc1c(NC(=O)c2ccccc2)sc2c1CCCCC2 | 4.9 | i | i | i | i | i
CCCCNCCCOc1ccc(C)cc1Br | -3.1 | i | i | i | i | i
CSc1cccc(NC(=O)N2CCN(C)CC2)c1 | -0.6 | i | i | i | i | 28*
CC(C)CN(C(=O)COC(=O)c1cccn1C)c1c(N)n(Cc2ccccc2)c(=O)[nH]c1=O | -0.6 | i | i | i | i | i
O=C(COC(=O)c1ccc(O)cc1O)Nc1nnc(-c2ccccc2)o1 | -3.6 | i | i | i | i | i
O=[N+]([O-])c1c(Nc2ccc(O)cc2)cc(Cl)c2nonc12 | 55.6* | i | i | i | i | i
CCc1cc(OCCN(C)C)ccc1Cl | 2.1 | i | i | i | 100* | 26*
COC(=O)c1sc(NC(=S)NC(=O)c2ccc(F)cc2)nc1C | -7.7 | i | i | i | i | i
